Only some compounds are listed: those with a hit (about 1.2% of all), similar ones and a draw of the others.
TDP2 absorb: TDP2 (human) inhibition, absorbance primary screen; AID 720702; recombinant TDP2, T5PNP hydrolysis, p-nitrophenol absorbance 415 nm; inhibition, % at 12.8 µM; 370,000 tested, 0.34% active;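 active = inhibition above the mean of all tested compounds plus 3 SD, set per campaign, cut at about 25% in these data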;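 note: 0% = DMSO with enzyme and 100% = buffer with substrate but no TDP2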
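System: recombinant human TDP2 / Amount: 120 nM TDP2 per well / Also added: 5 mM T5PNP chromogenic substrate / Doses: 12.8 µM single point, 1% DMSO / Incubation: 2 h at 37 °C / Detection: p-Nitrophenol epi absorbance / Evaluation: % inhibition relative to enzyme-containing and enzyme-free wells / Repeats: singlicate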
NSD2 inh: NSD2 (human) methyltransferase inhibition. NSD2 peptide methylation, AlphaScreen, 120 min. inhibition, % at 12.5 µM. 310,000 tested, 0.54% active. AID 743445; in the data active = inhibition above about 50%
Fh CTSL1 inh: cathepsin L1 inhibition, PFM18AAP counter-screen | inhibition, % at 5.96 µM | recombinant F. hepatica cathepsin L1, Z-Leu-Arg-MCA fluorescence | 300,000 tested, 0.49% active | AID 1906;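 active = inhibition above the mean of all tested compounds plus 3 SD, set per screening campaign, cut at about 17% in these data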;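 note: 0% = plate median of test compound wells and 100% = 1 µM Z-Phe-Ala-diazomethylketone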
UBC9 SUMO inh: SUMOylation inhibition. P63279. HTRF SUMOylation assay, SAE1/SAE2 + UBC9, in vitro. inhibition, % at 35 µM. 290,000 tested, 0.36% active; in the data active = inhibition above about 50%, passing the limit was not always enough
An asterisk follows results filed as active; · = not tested or not shown; ! = not active in a repeat.

SMILES	TDP2 absorb	NSD2 inh	Fh CTSL1 inh	UBC9 SUMO inh
c1ccc(C(c2ccccc2)c2ccncc2)cc1	-11	-1	·	·
C=CCN(CC#CCO)Cc1ccc(OC)cc1OC	8	·	·	·
CC1(CCl)CN1S(=O)(=O)c1ccccc1 (stereo unspecified)	-2	0	28*	15
C[C@H](NC(=O)OCc1ccccc1)C(=O)NC(Cc1ccccc1)P(=O)(Oc1ccccc1)Oc1ccccc1 (stereo partly specified)	-9	·	·	·
COc1ccc(C(=O)C2CCCN(Cc3ccc(F)cc3F)C2)cc1F (stereo unspecified)	19	0	·	13
CN1C(=O)C2C[C@@]3(Br)c4ccccc4N(OOSc4ccccc4)[C@H]3N2C(=O)[C@@H]1Cc1ccccc1 (stereo partly specified)	9	·	4	·
O=C(NC(C(Cl)Cl)N1CCOCC1)c1ccccc1 (stereo unspecified)	-1	-3	68*	22
Cc1ccc(-n2c(C)cc(/C=C3/C(=O)NC(=O)N(Cc4ccco4)C3=O)c2C)cc1	0	1	0	5
CS(=O)(=O)c1ccc(C2=C(CNC(=O)c3ccc([N+](=O)[O-])cc3)[C@H]3CC[C@@H](C2)N3CCOc2ccccc2)cc1	0	·	·	·
O=C(NCCN1CCC2(CC1)C(=O)NCN2c1ccccc1)c1ccc(Cl)cc1	6	·	·	·
Cc1cc(/C=C2\C(=O)NC(=O)N(Cc3ccco3)C2=O)c(C)n1-c1ccc(O)cc1	0	8	-3	62*
OCCNc1c2c(nc3ccccc13)CCCC2	0	0	-1	14
COc1ccc(Cc2nccc3cc(OC)c(OC)cc23)cc1OC	24	·	5	88
CCn1nc(-c2ccccc2)nc2c(=O)n(C)c(=O)nc1-2	·	·	114*	104*
COc1ccc(N2C(=O)/C(=C/c3ccc(C)o3)C(=O)NC2=S)cc1	10	37	·	8
N#CCC[C@@H]1CC[C@]2(CCCN(Cc3ccccn3)C2)O1	1	·	·	·
Cc1c(CCC(=O)N2C[C@H]3C[C@@H](C2)c2cccc(=O)n2C3)c(=O)oc2c(C)c(O)ccc12	7	·	·	·
O=C1/C(=C\c2ccccc2)C2OCC=C3CN4CCC56c7ccccc7N1C5C2C3CC46 (stereo unspecified)	6	3	8	1
CCOC(=O)[C@]12Cc3cc(OC)ccc3[C@H]1N(CC(=O)OC)C(=O)c1cc(OC)ccc12	-3	·	·	·
CCN(CC)c1ccc(CN2CC=C(c3ccc(F)cc3)CC2)cc1	-14	54*	5	0
O=C1NC(=S)N(c2ccc(F)cc2)C(=O)/C1=C/c1ccco1	·	·	2	66*
O=C(NCCN1CCC2(CC1)C(=O)NCN2c1ccccc1)c1ccccc1F	5	·	·	·
CC(C)c1ccccc1OCC(=O)N1CCCN(C)CC1	-11	1	18*	9
O=C1NC(=O)N(Cc2ccco2)C(=O)/C1=C/C=C/c1ccco1	1	·	-1	73*
CC(=O)C1=C(C)OC2=C(C(=O)CCC2)[C@@]12C(=O)N(C)c1ccccc12	0	0	·	·
SMILES	TDP2 absorb	NSD2 inh	Fh CTSL1 inh	UBC9 SUMO inh
CC(C)(C)NC(=O)C1CN=C(c2ccccc2)c2cc(Cl)ccc2N1C(=O)C1CCC1 (stereo unspecified)	8	·	·	·
CN1/C(=C\C=C2C(=O)NC(=O)NC2=O)C(C)(C)c2ccccc21	-2	38	20*	2
C[n+]1c2ccccc2nc2ccc(NCCO)cc21	19	101*	38*	-9
CCc1cc(=O)oc2cc(C)cc(OCC(=O)N3CCC(C(=O)O)(c4ccccc4)CC3)c12	10	·	5	34
CC[C@H](C)/C=C(C)/C=C/C1=CC2=C(Cl)C(=O)[C@@](C)(OC(C)=O)C(=O)C2=CO1	·	·	0	·
Cc1nc2c(=O)n(C)c(=O)nc-2n(C)n1	86*	·	112*	103*
CC1=NN=C(c2ccc(N)cc2)c2cc3c(cc2C1)OCO3	-1	·	39*	·
C=C1C(=O)O[C@@H]2C[C@@H](C)[C@@H]3C=CC(=O)[C@@]3(C)[C@@H](OC(=O)CC(=O)O[C@H]3[C@@H]4C(=C)C(=O)O[C@@H]4C[C@@H](C)[C@@H]4C=CC(=O)[C@]43C)[C@H]12	-8	·	-3	54*
Cc1ccc(N2C(=O)NC(=O)/C(=C\C=C\c3ccco3)C2=O)cc1C	-2	65*	-1	30
CN1CCN2c3ccc(N)cc3CC3(C(=O)NC(=O)NC3=O)C2C1 (stereo unspecified)	10	-5	·	79*
COc1ccc(CC2=NCCc3cc(OC)c(OC)cc32)cc1OC	31*	·	·	·
CCCCCn1c(NC(=O)c2ccco2)c(C(=O)OCC)c2nc3ccccc3nc21	·	·	3	101*
CCC(=O)OC1CCC2C3CCC4CC(=O)C=CC4(C)C3CCC12C (stereo unspecified)	0	0	·	·
COc1ccc(Oc2cc(NC(=O)c3nn(C)cc3[N+](=O)[O-])cc([N+](=O)[O-])c2)cc1	-3	·	20*	-7
CC(C)C[C@H]1C(=O)N2CCC[C@H]2[C@]2(O)O[C@](NC(=O)[C@@H]3C=C4c5cccc6[nH]cc(c56)C[C@H]4N(C)C3)(C(C)C)C(=O)N12	·	·	34*	·
O=C(O)CC1OCC=C2CN3CCC45C6=CC(=O)C(=O)C([N+](=O)[O-])=C6NC4C1C2CC35 (stereo unspecified)	·	24	106*	100*
CCC(C)/C=C(C)/C=C/C1=CC2=C(Cl)C(=O)C(C)(OC(C)=O)C(=O)C2=CO1 (stereo unspecified)	·	·	21*	25
CC(=O)C1C2c3ccccc3OC1(C)N=c1s/c(=C/c3cn(C)nc3C)c(=O)n12 (stereo unspecified)	22	3	34*	8
c1cncc(C2Nc3cccc4cccc(c34)N2)c1	1	-1	1	63*!
O=C(O)CC1OCC=C2CN3CCC45c6ccccc6NC4C1C2CC35 (stereo unspecified)	7	7	18*	-7
c1cncc(C2CCCCN2)c1 (stereo unspecified)	-4	·	-1	10
CC1(C)C[C@H]2C=C(C=O)[C@]3(C=O)C[C@]3(C)[C@H]2C1	2	·	17*	2
CN(C)C(=O)Oc1noc2cc(Cl)ccc12	4	1	43*	10
COc1ccc(OC)c(N2C(=O)/C(=C/c3ccco3)C(=O)NC2=S)c1	·	·	6	94*
COc1ccc(-c2nc3ccccc3c(=O)n2-c2ccc(OC)cc2)cc1	18	2	-5	7
O=C1CC2OCC=C3CN4CCC56c7cc([N+](=O)[O-])ccc7N1C5C2C3CC46 (stereo unspecified)	7	-3	4	6
[Cl][Pt+2][Cl].[NH-]C1CCCCC1[NH-] (stereo unspecified)	5	·	40*	·
O=C1NC(=S)N(c2ccc(F)cc2)C(=O)/C1=C\c1ccoc1	·	·	·	29
Cc1cc(OCC(=O)N2CCC(C(=O)O)(c3ccccc3)CC2)c2c(C)c(C)c(=O)oc2c1	1	·	18*	17
CC(C)C[C@H]1N=C(c2ccccc2)c2ccccc2N(CC(=O)NC(C)(C)C)C1=O	7	·	·	·

Screening results (PubChem)
